Assay results as given in ChEMBL document CHEMBL3526048, “In vitro metabolism of rivoglitazone, a novel peroxisome proliferator-activated receptor γ agonist, in rat, monkey, and human liver microsomes and freshly isolated hepatocytes” (Drug Metab Dispos, 2011).

Assays:
[1] = target: T1, UDP-glucuronosyltransferase 2B7 (Homo sapiens, UniProt P16662); test: Activity of human UGT2B7 expressed in microsomes isolated from baculovirus infected insect cell assessed as enzyme-mediated compound formation treated with [14C]-rivoglitazone at 20 uM after 4 hrs by radio-HPLC/LC-MS/MS analysis in presence of UDPGA, UDPGA/SAM
T1 sequence (P16662 whole entry): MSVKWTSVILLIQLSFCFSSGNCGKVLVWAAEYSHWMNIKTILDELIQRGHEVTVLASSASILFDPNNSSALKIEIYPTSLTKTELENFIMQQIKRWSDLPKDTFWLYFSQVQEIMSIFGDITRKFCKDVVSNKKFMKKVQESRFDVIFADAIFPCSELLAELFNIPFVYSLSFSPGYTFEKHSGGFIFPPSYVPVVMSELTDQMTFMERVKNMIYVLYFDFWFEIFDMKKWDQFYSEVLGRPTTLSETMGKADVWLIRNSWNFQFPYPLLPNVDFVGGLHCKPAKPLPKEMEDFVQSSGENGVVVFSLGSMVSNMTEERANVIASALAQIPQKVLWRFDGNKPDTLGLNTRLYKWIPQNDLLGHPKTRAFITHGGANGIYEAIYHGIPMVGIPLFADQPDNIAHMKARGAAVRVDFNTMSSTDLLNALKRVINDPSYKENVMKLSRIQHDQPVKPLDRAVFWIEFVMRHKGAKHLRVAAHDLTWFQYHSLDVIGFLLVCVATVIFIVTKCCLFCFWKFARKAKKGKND

[2] = target: T2, UDP-glucuronosyltransferase 2B15 (Homo sapiens, UniProt P54855); test: Activity of human UGT2B15 expressed in microsomes isolated from baculovirus infected insect cell assessed as enzyme-mediated 2-mercapto-3-(4-((6-methoxy-1-methyl-1H-benzo[d]imidazol-2-yl)methoxy)phenyl)propanoic acid formation at 20 uM after 4 hrs by radio-HPLC/LC-MS/MS analysis in presence of UDPGA; type: ADME
T2 sequence (P54855 whole entry): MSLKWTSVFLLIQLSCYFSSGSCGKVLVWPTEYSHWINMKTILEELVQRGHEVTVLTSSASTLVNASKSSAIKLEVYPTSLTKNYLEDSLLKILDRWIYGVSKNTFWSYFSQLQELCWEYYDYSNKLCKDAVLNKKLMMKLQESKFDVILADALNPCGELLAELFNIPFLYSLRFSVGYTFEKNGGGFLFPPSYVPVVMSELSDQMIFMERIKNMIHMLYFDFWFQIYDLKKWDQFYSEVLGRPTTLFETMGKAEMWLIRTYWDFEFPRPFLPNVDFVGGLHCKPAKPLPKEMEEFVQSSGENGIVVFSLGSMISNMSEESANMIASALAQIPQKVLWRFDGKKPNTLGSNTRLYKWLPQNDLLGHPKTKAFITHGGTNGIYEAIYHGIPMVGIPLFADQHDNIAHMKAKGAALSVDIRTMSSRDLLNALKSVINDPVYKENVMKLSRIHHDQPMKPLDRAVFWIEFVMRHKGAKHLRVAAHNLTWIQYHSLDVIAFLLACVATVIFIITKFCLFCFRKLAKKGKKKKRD

[3] = Drug metabolism in human hepatocytes assessed as formation of 3-(4-((6-methoxy-1-methyl-1H-benzo[d]imidazol-2-yl)methoxy)phenyl)-2-(methylsulfinyl)propanamide at 30 uM after 3 hrs by radio-HPLC/LC-MS/MS analysis in presence of NADPH-generating system/SAM; type: ADME, cell-based, Hepatocyte
Cytochrome P450 2C19 = Cytochrome P450 2C19 (Homo sapiens, UniProt P33261); test: Activity of human CYP2C19 expressed in microsomes isolated from baculovirus infected insect cell assessed as enzyme-mediated 2-mercapto-3-(4-((6-methoxy-1-methyl-1H-benzo[d]imidazol-2-yl)methoxy)phenyl)propanamide formation at 20 uM after 2 hrs by radio-HPLC/LC-MS/MS analysis in presence of NADPH-generating system and NADPH-generating system/SAM; type: ADME
In short: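 Baculovirus/insect-cell microsomes expressing single human CYPs, 1 mg/ml protein, with 50 mM potassium phosphate (pH 7.4) or 100 mM Tris-HCl (pH 7.5). NADPH-generating system: 2 mM NADP⁺, 20 mM glucose 6-phosphate, 2 units/ml G6PDH, 10 mM MgCl₂. [¹⁴C]rivoglitazone at 20 μM, 2 h at 37°C with shaking. Control used insect-cell control supersomes. Stopped with acetonitrile; supernatant concentrated under nitrogen; metabolites analysed by radio-HPLC, LC-MS and LC-MS/MS.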

[4] = target: T3, UDP-glucuronosyltransferase 1A9 (Homo sapiens, UniProt O60656); test: Activity of human UGT1A9 expressed in microsomes isolated from baculovirus infected insect cell assessed as enzyme-mediated (2S,3S,4S,5R,6R)-6-((1-carboxy-2-(4-((6-methoxy-1-methyl-1H-benzo[d]imidazol-2-yl)methoxy)phenyl)ethylthio)carbonylamino)-3,4,5-trihydroxytetrahydro-2H-pyran-2-carboxylic acid formation at 20 uM after 4 hrs by radio-HPLC/LC-MS/MS analysis in presence of UDPGA; type: ADME
T3 sequence (O60656 whole entry): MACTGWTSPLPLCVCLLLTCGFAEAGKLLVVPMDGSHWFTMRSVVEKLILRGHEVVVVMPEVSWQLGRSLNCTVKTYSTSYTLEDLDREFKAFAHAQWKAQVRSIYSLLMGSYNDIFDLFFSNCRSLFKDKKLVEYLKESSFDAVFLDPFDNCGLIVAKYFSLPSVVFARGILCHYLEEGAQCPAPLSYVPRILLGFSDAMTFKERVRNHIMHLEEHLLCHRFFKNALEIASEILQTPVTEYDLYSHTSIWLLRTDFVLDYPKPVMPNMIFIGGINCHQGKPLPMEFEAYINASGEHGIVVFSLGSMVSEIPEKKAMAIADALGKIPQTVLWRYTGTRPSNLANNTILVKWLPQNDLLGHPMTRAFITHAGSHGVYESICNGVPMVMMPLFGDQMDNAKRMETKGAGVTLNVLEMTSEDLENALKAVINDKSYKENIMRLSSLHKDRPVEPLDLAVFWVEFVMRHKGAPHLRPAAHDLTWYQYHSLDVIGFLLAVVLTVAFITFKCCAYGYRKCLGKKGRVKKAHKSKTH

Cytochrome P450 2C9 = Cytochrome P450 2C9 (Homo sapiens, UniProt P11712); test: Activity of human CYP2C9 expressed in microsomes isolated from baculovirus infected insect cell assessed as enzyme-mediated (2S,3S,4S,5R,6R)-6-((1-carboxy-2-(4-((6-methoxy-1-methyl-1H-benzo[d]imidazol-2-yl)methoxy)phenyl)ethylthio)carbonylamino)-3,4,5-trihydroxytetrahydro-2H-pyran-2-carboxylic acid formation at 20 uM after 2 hrs by radio-HPLC/LC-MS/MS analysis in presence of NADPH-generating system/SAM; type: ADME
[5] = target: T2, UDP-glucuronosyltransferase 2B15; test: Activity of human UGT2B15 expressed in microsomes isolated from baculovirus infected insect cell assessed as enzyme-mediated (2S,3S,4S,5R,6R)-6-((1-carboxy-2-(4-((6-methoxy-1-methyl-1H-benzo[d]imidazol-2-yl)methoxy)phenyl)ethylthio)carbonylamino)-3,4,5-trihydroxytetrahydro-2H-pyran-2-carboxylic acid formation at 20 uM after 4 hrs by radio-HPLC/LC-MS/MS analysis in presence of UDPGA; type: ADME

Cytochrome P450 2C19, sequence (P33261 whole entry): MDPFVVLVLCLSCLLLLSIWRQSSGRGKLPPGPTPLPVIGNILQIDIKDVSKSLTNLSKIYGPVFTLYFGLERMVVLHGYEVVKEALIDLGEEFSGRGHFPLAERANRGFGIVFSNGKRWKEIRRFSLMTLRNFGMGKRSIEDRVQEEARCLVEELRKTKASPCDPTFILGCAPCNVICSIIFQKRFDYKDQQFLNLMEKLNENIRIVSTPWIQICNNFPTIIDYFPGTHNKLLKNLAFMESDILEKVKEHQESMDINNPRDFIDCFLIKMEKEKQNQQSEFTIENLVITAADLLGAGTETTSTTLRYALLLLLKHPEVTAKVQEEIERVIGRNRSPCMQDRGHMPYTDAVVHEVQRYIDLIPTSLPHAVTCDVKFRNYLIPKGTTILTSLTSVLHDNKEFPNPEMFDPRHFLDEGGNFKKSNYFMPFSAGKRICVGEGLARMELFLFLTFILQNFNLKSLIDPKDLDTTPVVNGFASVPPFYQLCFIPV
Cytochrome P450 2C9, sequence (P11712 whole entry): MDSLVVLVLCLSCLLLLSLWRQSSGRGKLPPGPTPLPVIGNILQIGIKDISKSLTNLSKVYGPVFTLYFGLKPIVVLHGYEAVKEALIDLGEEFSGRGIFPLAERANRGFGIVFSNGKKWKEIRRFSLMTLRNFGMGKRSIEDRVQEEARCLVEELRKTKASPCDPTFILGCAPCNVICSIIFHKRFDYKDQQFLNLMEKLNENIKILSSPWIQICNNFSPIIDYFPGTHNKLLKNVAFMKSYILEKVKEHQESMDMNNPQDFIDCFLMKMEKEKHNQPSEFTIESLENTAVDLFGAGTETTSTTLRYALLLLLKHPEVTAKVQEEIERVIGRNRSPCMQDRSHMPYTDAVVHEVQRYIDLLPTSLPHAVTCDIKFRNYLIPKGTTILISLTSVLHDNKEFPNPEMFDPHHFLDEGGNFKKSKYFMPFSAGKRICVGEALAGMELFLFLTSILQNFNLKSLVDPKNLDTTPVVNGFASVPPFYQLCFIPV

Drug metabolism [1]	Drug metabolism [2]	Drug metabolism [3]	Drug metabolism (Cytochrome P450 2C19)	Drug metabolism [4]	Drug metabolism (Cytochrome P450 2C9)	Drug metabolism [5]	Compound
metabolite_detected	–	–	–	–	–	–	COc1ccc2nc(COc3ccc(CC(S)C(=O)O)cc3)n(C)c2c1 (configuration not stated)
–	metabolite_not_detected	metabolite_detected	metabolite_detected	metabolite_not_detected	metabolite_not_detected	metabolite_not_detected	COc1ccc2nc(COc3ccc(C[14CH]4SC(=O)NC4=O)cc3)n(C)c2c1.Cl (racemic)
